Where two headings read alike, the source gives them in different places.
Experiments:
[1] = first steady-state pazopanib trough concentration; type: in vivo, human
Procedure, shortened: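 Observational study. Patients took the study drug 800 mg OD fasted or 600 mg OD with food and were advised to take a PPI/H2A 1 hour later; antacid users were counted as non-GAS. Only the first steady-state (>7 consecutive days) plasma trough was used, measured by validated HPLC-MS/MS.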

advanced RCC = type: in vivo, human; conditions: univariate Cox regression
Procedure, shortened: (§1)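 PFS was defined as time on treatment until progression or death and analysed per tumour type, with GAS vs no GAS groups (PPI/H2A use on the days before first Cmin). Median PFS came from Kaplan-Meier with log rank test, and hazard ratios from univariate Cox regression; P<.05 was significant. Patients with GI abnormalities or on strong CYP3A4 inducers/inhibitors were excluded.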

STS = type: in vivo, human; conditions: for median PFS: pazopanib 800 mg fasted cohort
Procedure, shortened: as §1

[2] = cited from earlier work
[3] = cited from earlier work; remark: listed apart in the source
[4] = system: gastric H+/K+ adenosine triphosphatase (ATPase); conditions: porcine gastric vessels, cited from earlier work
intragastric pH = conditions: cited from earlier work
CYP1A2 = conditions: cited from earlier work

| Compound | percentage of patients with Cmin below the target threshold of 20.5 mg/L ([1]; pazopanib 600 mg taken with food, with GAS) [%] | percentage of patients with Cmin below the target threshold of 20.5 mg/L ([1]; pazopanib 600 mg taken with food, without GAS) [%] | percentage of patients with Cmin below the target threshold of 20.5 mg/L ([1]; pazopanib 800 mg taken fasted, with GAS) [%] | percentage of patients with Cmin below the target threshold of 20.5 mg/L ([1]; pazopanib 800 mg taken fasted, without GAS) [%] | hazard ratio for PFS, with vs without GAS (advanced RCC) | median PFS (STS; with GAS) [weeks] | median PFS (STS; without GAS) [weeks] | hazard ratio for progression or death, with vs without GAS (STS; univariate Cox regression) | increase of exposure on intake with a high caloric meal [2] | oral bioavailability [2] | decrease of mean pazopanib Cmin levels ([2]; esomeprazole administered 12 hours after fasted intake of pazopanib) [%] | solubility in aqueous solutions ([3]; above pH 4) | solubility in aqueous solutions ([3]; pH 1) | time to fully inhibit the H+, K+ ATPase [4] [min] | duration of pH elevation >4 (intragastric pH; omeprazole 20 mg) | effect on CYP1A2 (CYP1A2) | inhibition of H+, K+ ATPase ([4]; at 45 minutes) [%] | duration of pH elevation >4 (intragastric pH; pantoprazole 40 mg) |
| --- | --- | --- | --- | --- | --- | --- | --- | --- | --- | --- | --- | --- | --- | --- | --- | --- | --- | --- |
| Cc1ccc(Nc2nccc(N(C)c3ccc4c(C)n(C)nc4c3)n2)cc1S(N)(=O)=O [pazopanib] | 26.9 | 14 | 33.3 | 19.5 | 1.13 | 17 | 32 | 3.89 | ~ 2 fold | approximately 21% | 36 | practically insoluble | slightly soluble | – | – | – | – | – |
| COc1ccc2[nH]c([S+]([O-])Cc3ncc(C)c(OC)c3C)nc2c1 (stereo not shown) [omeprazole] | – | – | – | – | – | – | – | – | – | – | – | – | – | 30 | 49.16 % of the day | dose‐dependent inducer of CYP1A2 | – | – |
| COc1ccnc(C[S+]([O-])c2nc3ccc(OC(F)F)cc3[nH]2)c1OC (stereo not shown) [pantoprazole] | – | – | – | – | – | – | – | – | – | – | – | – | – | – | – | does not affect CYP1A2 | 50 | 41.94 % of the day |
